Compound activity from PubChem.
Most compounds without a hit are left out; they make up all but 3.5% or so of the library.
MrgX1 PAM – allosterically activates human MrgX1 receptor signaling | Q96LB2 | MrgX1-HEK293, Fluo-4 calcium flux, FDSS; active compounds read high | B-score at 10 µM | hit rate 0.63% among 310,000;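 active means plate-corrected calcium response at least 3 library SD above typical, normal starting fluorescence, not activating the receptor alone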;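 further: compound read alongside a low EC10 to EC30 dose of BAM8-22 agonist; peak minus trough fluorescence over baseline measured at the second addition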
Target sequence (Q96LB2 whole entry, looked up): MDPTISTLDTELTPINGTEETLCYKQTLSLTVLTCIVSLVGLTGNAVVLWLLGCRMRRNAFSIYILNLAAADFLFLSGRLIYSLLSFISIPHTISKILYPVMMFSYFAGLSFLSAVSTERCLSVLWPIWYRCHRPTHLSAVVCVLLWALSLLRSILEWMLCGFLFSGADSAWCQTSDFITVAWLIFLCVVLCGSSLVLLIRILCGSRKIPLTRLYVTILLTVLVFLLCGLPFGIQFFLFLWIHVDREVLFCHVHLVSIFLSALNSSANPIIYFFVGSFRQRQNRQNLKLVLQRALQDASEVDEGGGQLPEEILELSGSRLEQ
MrgX1 antag – human MrgX1 receptor antagonism, primary screen; Q96LB2; MRGX1-HEK293 calcium flux, Fluo-4, BAM8-22 antagonism; active compounds read low; B-score at 10 µM; hit rate 1.3% among 310,000;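 active means calcium-response B-score plate-corrected more than 3 library SD below zero, starting fluorescence within 5 deviations, no agonist response on first addition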;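 further: peak minus trough fluorescence over baseline after final BAM8-22 challenge near maximal dose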
RGS4 pot – potentiators or activators of RGS4 | HEK293 M3R/inducible RGS4, carbachol calcium flux Fluo4; active compounds read low | B-score at 10 µM | hit rate 0.92% among 310,000;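 active means B-score of the integrated calcium signal more than 4 SD below the library mean, with starting fluorescence not abnormally high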;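 further: negative B-score means reduced calcium response which marks RGS4 activation or potentiation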
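Also added: carbachol at ECmax as muscarinic agonist stimulus; Assay system: HEK293 cells with stable M3R and inducible RGS4; Timing: overnight RGS4 induction, 30 min dye load 37 °C, 20 min compound RT; Measured by: Fluo4-AM (2 µM) calcium-flux fluorescence, kinetic read.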
RGS4 block – human RGS4 inhibition | B-score at 10 µM | AID 463165 | HEK293 M3R/RGS4 inducible, Fluo-4 calcium flux; active compounds read high; triggered by carbachol at its EC20 | P49798 | hit rate 0.45% among 310,000;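 active means B-score, a plate-corrected calcium signal, over three deviations above library mean, with baseline fluorescence within five deviations of library mean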;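 further: RGS4 expression induced by doxycycline in cells with stable M3 receptor; B-score is computed from the integrated fluorescence ratio over baseline after carbachol; higher B-score means a larger calcium signal and so more RGS4 inhibition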
Target sequence (P49798 whole entry, looked up): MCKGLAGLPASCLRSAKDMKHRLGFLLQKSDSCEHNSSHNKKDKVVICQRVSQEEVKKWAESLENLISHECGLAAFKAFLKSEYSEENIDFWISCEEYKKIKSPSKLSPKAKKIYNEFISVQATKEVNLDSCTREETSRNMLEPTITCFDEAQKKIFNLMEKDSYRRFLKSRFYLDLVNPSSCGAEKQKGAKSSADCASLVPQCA
MrgX1 ag – agonists of human MrgX1 receptor. Q96LB2. MrgX1-HEK293 cells, Fluo-4 calcium fluorescence, agonist mode; active compounds read high. hit rate 0.44% among 310,000. B-score at 10 µM;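 active means calcium response B-score plate-corrected fluorescence ratio at least 3 library SD, with starting fluorescence B-score inside 5 SD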
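Test system: HEK293 cells stably expressing human MrgX1 receptor; Input: fifteen thousand cells per well; Dosing: compound delivered in addition one of three; Schedule: overnight seeding, then 1 h dark dye loading; Technique: Fluo-4 NW calcium fluorescence; Measure: B-scored fluorescence response ratio; Controls: positive and negative controls per plate.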
RGS4 act valid – confirmation of RGS4 activators; shares compounds with RGS4 pot; HEK293 M3R/RGS4 inducible, carbachol calcium flux Fluo4; inhibition, % at 10 µM; hit rate 89% among 1,100; AID 602282;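 active means inhibition above 3 SD of the buffer control wells, cut at about 41% in these data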;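 further: signal is the integrated peak-minus-minimum Fluo4 fluorescence over baseline ratio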
RGS4 act ctr – RGS4 activator counter-screen hit in non-induced cells; shares compounds with RGS4 pot; HEK293 M3R non-induced RGS4, Fluo4 calcium flux; after carbachol challenge at its EC90; inhibition, % at 10 µM; hit rate 82% among 1,100; AID 602283;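 active means inhibition exceeding 3 SD of buffer-only control wells, cut at about 26% in these data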;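 further: percent drop in integrated peak-minus-baseline over baseline Fluo4 ratio after carbachol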
MrgX1 ag confirm – human MrgX1 agonism, re-confirmation screen; shares compounds with MrgX1 ag; hit rate 78% among 600; activation, % at 10 µM; AID 602412; MrgX1-HEK293, Fluo-4 calcium fluorescence, FDSS;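 active means calcium signal rise, corrected for plate position, at least 3 library SD high, with starting brightness within 5 such deviations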
MrgX1 allo conf – human MrgX1 positive allosteric modulation, re-confirmation. shares compounds with MrgX1 PAM. MrgX1-HEK293, Fluo-4 calcium fluorescence, FDSS. activation (ratio percentage), % at 10 µM. hit rate 13% among 1,200;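 active means ratio at least 3 SD above the weak peptide control, stable starting fluorescence, no direct agonism earlier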;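 further: compound followed by low BAM8-22 agonist challenge near EC20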
MrgX1 antag conf – human MrgX1 receptor antagonism, re-confirmation screen; shares compounds with MrgX1 antag; MrgX1-HEK293, BAM8-22 calcium flux, Fluo-4; active compounds read low; remaining BAM8-22 calcium response % of control (active compounds read low), % at 10 µM; hit rate 19% among 2,300;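 active means remaining agonist calcium response no higher than 100% minus 3 SD of agonist-only control wells, with starting fluorescence near control levels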;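 further: agonist BAM8-22 given at a near maximal EC90 to ECmax level; peak minus minimum fluorescence divided by baseline after agonist addition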
HEK293 Ca flux – MrgX1 antagonist counter-screen hit in parental HEK293 cells; shares compounds with MrgX1 antag; Fluo-4 calcium fluorescence, FDSS; fluorescence ratio F(max-min)/F0 at 10 µM; hit rate 2% among 4,000;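 active means duplicate-averaged calcium fluorescence ratio at least three times the standard deviation of buffer wells, a nonspecific response in parental cells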
HEK293 Ca counter – counter-screen for MrgX1 allosteric activators: effect in parental HEK293 cells | hit rate 0.4% among 4,000 | shares compounds with MrgX1 antag | parental HEK293 calcium flux, Fluo-4 fluorescence ratio; active compounds read high | fluorescence ratio F(max-min)/F0 at 10 µM;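 active means calcium fluorescence ratio, averaged over duplicates, at least 3 SD of the buffer-well ratio, meaning a nonspecific response in receptor-free cells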;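 further: untransfected parental HEK293 lacking MrgX1 used as counterscreen for MrgX1 allosteric activators; fluorescence change taken during the second addition on a kinetic imager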
HEK293 Ca cntr2 – activity in parental HEK293 cells lacking MrgX1 receptor; shares compounds with MrgX1 antag; Fluo-4 calcium fluorescence (FDSS); active compounds read high; hit rate 8.7% among 4,000; fluorescence ratio F(max-min)/F0 at 10 µM;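 active means calcium fluorescence ratio at least three times the spread of buffer wells, meaning a non-specific response in parental cells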
Large screens that a line does not name were inactive (follow-up assays come after a bar, where shown).

CCN(CC)CCC#CC(O)(c1ccccc1)C1CCCCC1 (stereo not given)	RGS4 pot -8.57 | RGS4 act valid 91.0 | RGS4 act ctr 93.3
COc1ccc(Nc2nnc(-c3ccc(O)cc3)c3ccccc23)cc1	MrgX1 antag -8.4, RGS4 pot -9.3 | RGS4 act valid 82 | RGS4 act ctr 43 | MrgX1 antag conf inactive | HEK293 Ca flux inactive | HEK293 Ca counter 54 | HEK293 Ca cntr2 inactive
COc1ccc(NC2=NCC(Cc3ccc(Br)cc3)S2)cc1 (stereo not given)	RGS4 pot -8.8 | RGS4 act valid 94 | RGS4 act ctr 83
COc1ccc(-c2nc(NC(=O)c3[nH]c(C)c(C(C)=O)c3C)sc2C)cc1	MrgX1 antag -8.53, RGS4 pot -11.4 | RGS4 act valid 92.5 | RGS4 act ctr 91.8 | MrgX1 antag conf 52.5% | HEK293 Ca flux inactive | HEK293 Ca counter inactive | HEK293 Ca cntr2 inactive
Cc1nc(Sc2ccccc2)c(C#N)cc1-c1ccccc1	MrgX1 PAM 6.8, RGS4 pot -10 | RGS4 act valid 94 | RGS4 act ctr 63 | MrgX1 allo conf inactive | HEK293 Ca flux inactive | HEK293 Ca counter inactive | HEK293 Ca cntr2 inactive
CCOC(=O)C1=C(Cc2ccc(F)cc2)C(=O)c2ccccc2C1=O	RGS4 pot -9.1, MrgX1 ag 108 | RGS4 act valid 89 | RGS4 act ctr 46 | MrgX1 ag confirm 163% | HEK293 Ca flux inactive | HEK293 Ca counter inactive | HEK293 Ca cntr2 54
CC(C)/C=C(/C(=O)c1ccc(Cl)cc1Cl)n1cncn1	none
Cc1ccc(-n2[nH]c(C)c(C=Nc3ccc(S(=O)(=O)Nc4nccs4)cc3)c2=O)cc1	none
Cc1cccc(OCC(=O)Nc2cccc(-c3nnc(-c4ccccc4)o3)c2)c1C	none
COc1ccc(C(=O)Nc2c(N)nc(SCC(=O)NCC3CCCO3)[nH]c2=O)cc1 (stereo not given)	none
CCOC(=O)C1CCCN(C(=O)c2cc(-c3ccc(C)cc3)nc3ccccc23)C1 (stereo not given)	RGS4 pot -9.1 | RGS4 act valid 48 | RGS4 act ctr inactive
COC(=O)c1ccc(/C=N/NC(=S)NCCN2CCOCC2)cc1	none
CCCCn1c(SCC(=O)NC2CC2)nnc1-c1ccncc1	none
CS(=O)(=O)c1sc(C#N)c2c1C(=O)CC(c1ccccc1)C2 (stereo not given)	RGS4 pot -9, MrgX1 ag 37 | RGS4 act valid 53 | RGS4 act ctr inactive | MrgX1 ag confirm 257% | HEK293 Ca flux inactive | HEK293 Ca counter inactive | HEK293 Ca cntr2 53
CCOC(=O)c1cccc(Nc2nc(-c3cccnc3)nc3ccccc23)c1	MrgX1 antag -4.6, RGS4 pot -8.1 | RGS4 act valid 57 | RGS4 act ctr inactive | MrgX1 antag conf inactive | HEK293 Ca flux inactive | HEK293 Ca counter inactive | HEK293 Ca cntr2 inactive
CC(=O)Nc1ccc(NC(=O)COC(=O)c2cnccn2)cc1	none
COc1cccc(N2CCN(c3ncnc4c3[nH]c3ccccc34)CC2C)c1 (stereo not given)	MrgX1 antag -15, RGS4 pot -9 | RGS4 act valid 94 | RGS4 act ctr 83 | MrgX1 antag conf 4.6% | HEK293 Ca flux inactive | HEK293 Ca counter inactive | HEK293 Ca cntr2 inactive
ClC1(Cl)CC1CSc1nnc(-c2ccncc2)o1 (stereo not given)	none
CCn1c(SCC(=O)N2c3ccccc3CCc3ccccc32)nc2c1c(=O)n(C)c(=O)n2C	none
CCCCc1cc(O)c(CCCC)c(O)c1	MrgX1 antag -11, RGS4 pot -8 | RGS4 act valid 92 | RGS4 act ctr 88
COc1ccccc1C(=O)Nc1nc(-c2ccc(S(=O)(=O)N3CCOCC3)cc2)cs1	MrgX1 antag -8.3, RGS4 pot -9.6 | RGS4 act valid 92 | RGS4 act ctr 58 | MrgX1 antag conf 51% | HEK293 Ca flux inactive | HEK293 Ca counter inactive | HEK293 Ca cntr2 inactive
O=C(N/N=C/c1ccc(N2CCOCC2)cc1)c1cccs1	none
Cc1ccc(Oc2ccc(S(=O)(=O)N3CCOCC3)cc2C(N)=O)cc1C	none
COc1ccccc1CCNC(=O)c1cc(COc2cccc(C(F)(F)F)c2)on1	none
COC(CNC(=O)C(=O)NCC1OCCN1C(=O)c1ccc(Cl)cc1)OC (stereo not given)	none
Cc1cc(N2CCCCC2)nc2ccc(NC(=O)c3ccc(Br)o3)cc12	MrgX1 antag -6.88, RGS4 pot -7.73 | RGS4 act valid 71.5 | RGS4 act ctr 83.8 | MrgX1 antag conf inactive | HEK293 Ca flux inactive | HEK293 Ca counter inactive | HEK293 Ca cntr2 inactive
CC1(c2nnc(Cc3ccccc3)o2)CC(c2ccc(OC(F)(F)F)cc2)=NO1 (stereo not given)	none
COc1ccc(N2CCN(C(=O)c3ccc(CS(=O)(=O)c4ccc(Br)cc4)o3)CC2)cc1	none
CC1(C)CC(=O)C2=C(C1)OC(N)=C(C#N)C2c1cn(-c2ccccc2)nc1-c1ccccc1 (stereo not given)	RGS4 pot -11 | RGS4 act valid inactive | RGS4 act ctr inactive
Cc1ccc(C(=O)CCS(=O)(=O)c2ccc(Br)cc2)cc1	none
